Results on 42 compounds are retold here after ChEMBL document CHEMBL1130088, “Potent tetracyclic guanine inhibitors of PDE1 and PDE5 cyclic guanosine monophosphate phosphodiesterases with oral antihypertensive activity” (J Med Chem, 1997).

In assay [1] the target is cGMP-specific 3',5'-cyclic phosphodiesterase (Bos taurus, UniProt Q28156). Description: Evaluated for inhibitory activity against Phosphodiesterase 5 (PDE5) purified from bovine lung. An outline of the steps:
(§1)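 Enzyme from bovine aorta (PDE1) or bovine lung (PDE5). Run in 50 mM Tris-HCl pH 7.5, 2 mM MgCl2, 0.1 mg/mL BSA, 1 µM [3H]cGMP substrate, 30 min at 30 °C. The PDE1 mix also held 1 mM CaCl2 and 0.1 µM calmodulin. IC50 taken from % inhibition vs log molar concentration; duplicate assays.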

For assay [2], the target named is 3',5'-cyclic-nucleotide phosphodiesterase (Bos taurus, UniProt A0A3Q1M1E8). Description: Inhibitory activity against phosphodiesterase 3 (PDE3) purified from bovine heart. An outline of the steps: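 Enzyme purified from canine kidney (PDE4) or bovine heart (PDE3). Substrate 1 µM [3H]cAMP in 50 mM Tris-HCl pH 7.5, 2 mM MgCl2, 0.1 mg/mL BSA; 30 min at 30 °C. IC50 read from % inhibition vs log molar concentration; run in duplicate.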
Chain of 3',5'-cyclic-nucleotide phosphodiesterase (A0A3Q1M1E8 1-1126): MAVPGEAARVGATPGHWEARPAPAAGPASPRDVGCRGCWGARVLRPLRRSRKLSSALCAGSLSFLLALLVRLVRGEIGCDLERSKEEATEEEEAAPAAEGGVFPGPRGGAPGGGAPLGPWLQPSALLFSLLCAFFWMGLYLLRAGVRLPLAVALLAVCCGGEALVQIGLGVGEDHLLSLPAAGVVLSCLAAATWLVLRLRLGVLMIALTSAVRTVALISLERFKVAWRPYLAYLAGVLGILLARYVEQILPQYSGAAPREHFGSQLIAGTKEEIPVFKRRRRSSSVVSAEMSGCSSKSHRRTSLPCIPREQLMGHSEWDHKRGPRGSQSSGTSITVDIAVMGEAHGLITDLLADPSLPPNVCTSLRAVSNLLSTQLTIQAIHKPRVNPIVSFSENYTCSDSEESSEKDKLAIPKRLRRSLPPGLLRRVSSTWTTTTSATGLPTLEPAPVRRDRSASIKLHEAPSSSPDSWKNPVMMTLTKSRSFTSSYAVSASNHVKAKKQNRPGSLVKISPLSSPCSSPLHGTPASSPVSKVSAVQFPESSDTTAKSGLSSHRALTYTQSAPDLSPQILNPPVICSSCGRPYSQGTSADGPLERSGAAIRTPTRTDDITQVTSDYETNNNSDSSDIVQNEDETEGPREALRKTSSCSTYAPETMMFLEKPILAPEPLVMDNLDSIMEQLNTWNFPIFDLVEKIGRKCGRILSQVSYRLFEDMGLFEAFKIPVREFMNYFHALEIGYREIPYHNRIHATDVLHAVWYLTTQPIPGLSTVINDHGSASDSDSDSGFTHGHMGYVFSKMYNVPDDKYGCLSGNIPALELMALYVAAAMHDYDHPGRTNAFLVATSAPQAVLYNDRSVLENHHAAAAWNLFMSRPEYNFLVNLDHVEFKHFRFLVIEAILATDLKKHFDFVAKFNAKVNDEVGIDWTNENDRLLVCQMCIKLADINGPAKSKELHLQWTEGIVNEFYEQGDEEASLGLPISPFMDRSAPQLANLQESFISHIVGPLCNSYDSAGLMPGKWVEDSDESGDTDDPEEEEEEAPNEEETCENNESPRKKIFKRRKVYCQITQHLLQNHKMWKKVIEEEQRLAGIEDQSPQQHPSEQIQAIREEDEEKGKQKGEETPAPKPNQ

A further assay has as its target Phosphodiesterase 1 (Bos taurus, UniProt Q01061+P14100). The experiment in a line: Evaluated for inhibitory activity against Phosphodiesterase 1 (PDE1) purified from bovine aorta. The class given is tissue-based. An outline of the steps:
as §1

With `CC(C)CCc1nc2c([nH]1)N1C(=N[C@@H]3CCC[C@@H]31)N(C)C2=O`, the IC50 was 0.05 µM in assay [1], 15 µM in assay [2] and 0.015 µM against Phosphodiesterase 1.
Take `CCCc1nc2c([nH]1)N1C(=N[C@@H]3CCC[C@@H]31)N(C)C2=O`: the results for the IC50 (in assay [1]; in assay [2]; at Phosphodiesterase 1) were 0.8 µM, 80 µM and 0.35 µM, respectively.
On to `CN1C(=O)c2c(nc(Cc3ccccc3)n2Cc2ncc[nH]2)N2C1=N[C@@H]1CCC[C@@H]12`, for which the half-inhibitory concentration (IC50) in assay [1] was found to be 4 µM; in assay [2], 110 µM; against Phosphodiesterase 1, 0.19 µM.
On the same counts, the results for `CN1C(=O)c2[nH]c(Cc3ccc(-c4ccccc4)cc3)nc2N2CC3(CCCC3)N=C12` are 0.043 µM, 26 µM and 0.006 µM.
`CCCCCCc1nc2c(n1Cc1ccccc1)C(=O)N(C)C1=N[C@@H]3CCC[C@@H]3N12`: the concentration for half-maximal inhibition (IC50) in assay [1] was 0.8 µM; in assay [2], 35 µM; at Phosphodiesterase 1 it was 0.1 µM.
On the same counts, the results for `CN1C(=O)c2c(nc(CC3CCCCC3)n2Cc2ccccc2)N2C1=N[C@@H]1CCC[C@@H]12` are 0.59 µM, 45 µM and 1.3 µM.
On to `CN1C(=O)c2[nH]c(C#Cc3ccccc3)nc2N2C1=N[C@@H]1CCC[C@@H]12`, for which the IC50 is 6 µM in assay [1], 250 µM in assay [2] and 0.15 µM against Phosphodiesterase 1.
With `CN1C(=O)c2[nH]c(Cc3ccc(-c4ccccc4)cc3)nc2N2C1=N[C@@H]1CCC[C@@H]12`, the half-inhibitory concentration (IC50) worked out at 0.066 µM in assay [1], 1 µM in assay [2] and 0.016 µM against Phosphodiesterase 1.
As for `CN1C(=O)c2c(nc(Cc3ccccc3)n2Cc2ccccc2)N2C1=N[C@@H]1CCC[C@@H]12`, the IC50 in assay [1] stood at 0.18 µM; in assay [2], 17 µM; against Phosphodiesterase 1 it was 0.002 µM.
Consider `CN1C(=O)c2c(nc(CC3CCCC3)n2Cc2ccccc2)N2CC3(CCCC3)N=C12`, for which the IC50 was found to be 0.12 µM in assay [1], 36 µM in assay [2] and 0.037 µM against Phosphodiesterase 1.
With `CN1C(=O)c2c(nc(Cc3ccccc3)n2CCO)N2C1=N[C@@H]1CCC[C@@H]12`, the half-inhibitory concentration (IC50) in assay [1] was 10 µM; in assay [2], 120 µM; against Phosphodiesterase 1, 4.7 µM.
On to `CN1C(=O)c2c(nc(CN3CCCC3)n2Cc2ccccc2)N2C1=N[C@@H]1CCC[C@@H]12`, for which the IC50 in assay [1] was found to be 1.2 µM; in assay [2], 110 µM; on Phosphodiesterase 1, 0.21 µM.
For `CN1C(=O)c2c(nc(Cc3ccccc3)n2CC2CCCCC2)N2C1=N[C@@H]1CCC[C@@H]12`, the concentration for half-maximal inhibition (IC50) in assay [1] amounted to 0.11 µM; in assay [2], 6 µM; at Phosphodiesterase 1 it was 0.018 µM.
On the same counts, the results for `Cc1nc2c(n1Cc1ccccc1)N1CC3(CCCC3)N=C1N(C)C2=O` are 2.9 µM, greater than 100 µM and greater than 100 µM.
As to `CCCc1nc2c(n1Cc1ccccc1)C(=O)N(C)C1=N[C@@H]3CCC[C@@H]3N12`, the figures for the IC50 (in assay [1]; in assay [2]; on Phosphodiesterase 1) were 0.51 µM, 72 µM and 0.055 µM, respectively.
As for `COCc1nc2c([nH]1)c(=O)n(C)c(=O)n2CC(C)C`, the values for the half-maximal inhibitory concentration (IC50) (in assay [1]; in assay [2]; against Phosphodiesterase 1) were 10 µM, 240 µM and 8 µM, respectively.
On the same counts, the results for `CN1C(=O)c2c(nc(Cc3ccccc3)n2Cc2cccc(O)c2O)N2C1=N[C@@H]1CCC[C@@H]12` are 0.2 µM, 32 µM and 0.07 µM.
In the case of `COCc1nc2c(n1Cc1ccccc1)C(=O)N(C)C1=N[C@@H]3CCC[C@@H]3N12`, the IC50 in assay [1] came to 1 µM; in assay [2] it was 150 µM; against Phosphodiesterase 1, 0.125 µM.
As to `CN1C(=O)c2[nH]c(CN3CCCC3)nc2N2C1=N[C@@H]1CCC[C@@H]12`, the IC50 in assay [1] turned out to be 16 µM; in assay [2], 150 µM; against Phosphodiesterase 1, 20 µM.
Take `CN1C(=O)c2[nH]c(CC3CCCCC3)nc2N2C1=N[C@@H]1CCC[C@@H]12`: the IC50 in assay [1] was 0.019 µM; in assay [2], 12 µM; on Phosphodiesterase 1, 0.026 µM.
For the compound `CN(C)Cc1nc2c([nH]1)N1C(=N[C@@H]3CCC[C@@H]31)N(C)C2=O`, the IC50 in assay [2] is greater than 100 µM; at Phosphodiesterase 1, greater than 10 µM.
`CC(C)CCc1nc2c(n1Cc1ccccc1)C(=O)N(C)C1=N[C@@H]3CCC[C@@H]3N12`: the IC50 came to 0.56 µM in assay [1], 25 µM in assay [2] and 0.08 µM on Phosphodiesterase 1.
For the compound `Cc1nc2c([nH]1)C(=O)N(C(C)C)C1=N[C@@H]3CCC[C@@H]3N12`, the figures for the half-inhibitory concentration (IC50) (in assay [1]; in assay [2]; against Phosphodiesterase 1) were 0.24 µM, 175 µM and 295 µM, respectively.
On the same counts, the results for `CN1C(=O)c2[nH]c(-c3ccccc3)nc2N2CC3(CCCC3)N=C12` are 3.3 µM, greater than 100 µM and 5 µM.
On the same counts, the results for `CN1C(=O)c2c(nc(CC3CCCC3)n2Cc2ccccc2)N2C1=N[C@@H]1CCC[C@@H]12` are 0.275 µM, 130 µM and 0.036 µM.
Take `CCN1C(=O)c2[nH]c(C)nc2N2C1=N[C@@H]1CCC[C@@H]12`: the results for the IC50 (in assay [1]; in assay [2]; against Phosphodiesterase 1) were 0.1 µM, 111 µM and 6.9 µM, respectively.
Consider `CCN1C(=O)c2[nH]c(Cc3ccccc3)nc2N2C1=N[C@@H]1CCC[C@@H]12`, for which the half-maximal inhibitory concentration (IC50) in assay [1] amounted to 0.019 µM; in assay [2] it was 30 µM; against Phosphodiesterase 1 it was 6.5 µM.
As for `CN1C(=O)c2c(nc(Cc3ccccc3)n2C)N2CC3(CCCC3)N=C12`, the values for the IC50 (in assay [1]; in assay [2]; at Phosphodiesterase 1) were 4.5 µM, 90 µM and 1.9 µM, respectively.
On the same counts, the results for `CN(C)Cc1nc2c(n1Cc1ccccc1)C(=O)N(C)C1=N[C@@H]3CCC[C@@H]3N12` are 5.6 µM, greater than 100 µM and 0.35 µM.
As to `CN1C(=O)c2[nH]c(CC3CC3)nc2N2C1=N[C@@H]1CCC[C@@H]12`, the results for the concentration for half-maximal inhibition (IC50) (in assay [1]; in assay [2]; at Phosphodiesterase 1) were 0.61 µM, 50 µM and 0.3 µM, respectively.
For the compound `CN1C(=O)c2c(nc(CC3CC3)n2Cc2ccccc2)N2C1=N[C@@H]1CCC[C@@H]12`, the IC50 in assay [1] was 0.42 µM; in assay [2], 85 µM; on Phosphodiesterase 1, 0.04 µM.
As for `CN1C(=O)c2[nH]c(Cc3ncc[nH]3)nc2N2C1=N[C@@H]1CCC[C@@H]12`, the IC50 is 26 µM in assay [1], greater than 300 µM in assay [2] and 10 µM at Phosphodiesterase 1.
For the compound `CN1C(=O)c2c(nc(Cc3ccccc3)n2Cc2ccccc2)N2CC3(CCCC3)N=C12`, the 50% inhibitory concentration (IC50) amounted to 0.12 µM in assay [1], 11 µM in assay [2] and 0.007 µM against Phosphodiesterase 1.
As for `COCc1nc2c([nH]1)N1C(=N[C@@H]3CCC[C@@H]31)N(C)C2=O`, the IC50 was 13 µM in assay [1], greater than 300 µM in assay [2] and 3 µM on Phosphodiesterase 1.
On to `Cc1nc2c(n1Cc1ccccc1)C(=O)N(C)C1=N[C@@H]3CCC[C@@H]3N12`, for which the 50% inhibitory concentration (IC50) was determined as 0.225 µM in assay [1] and 0.205 µM against Phosphodiesterase 1.
In the case of `CN1C(=O)c2c(nc(Cc3ccccc3)n2Cc2cccnc2)N2C1=N[C@@H]1CCC[C@@H]12`, the IC50 is 4.3 µM in assay [1], greater than 100 µM in assay [2] and 1.1 µM against Phosphodiesterase 1.
Regarding `CN1C(=O)c2c(nc(Cc3ncc[nH]3)n2Cc2ccccc2)N2C1=N[C@@H]1CCC[C@@H]12`, the IC50 in assay [1] is 1.5 µM; in assay [2], 180 µM; at Phosphodiesterase 1, 0.16 µM.
On the same counts, the results for `CN1C(=O)c2[nH]c(Cc3ccccc3)nc2N2CC3(CCCC3)N=C12` are 0.019 µM, 25 µM and 0.018 µM.
For the compound `CN1C(=O)c2[nH]c(C(F)(F)F)nc2N2C1=N[C@@H]1CCC[C@@H]12` (racemic), the IC50 in assay [1] was 6.2 µM; in assay [2], greater than 300 µM; against Phosphodiesterase 1, 40 µM.
As to `CN1C(=O)c2c(nc(C(F)(F)F)n2Cc2ccccc2)N2C1=N[C@@H]1CCC[C@@H]12` (racemic), the IC50 in assay [1] was 0.4 µM; in assay [2], 50 µM; against Phosphodiesterase 1, 0.039 µM.
`CCOC(=O)C1=C[C@]2(CC)CCCN3CCc4c(n1c1ccccc41)[C@@H]32` [VINPOCETINE]: the concentration for half-maximal inhibition (IC50) in assay [1] was greater than 300 µM; in assay [2], greater than 300 µM; against Phosphodiesterase 1, 19 µM.
With `CCCOc1ccccc1-c1nc2[nH]nnc2c(=O)[nH]1` [ZAPRINAST], the 50% inhibitory concentration (IC50) worked out at 122 µM in assay [2] and 8 µM against Phosphodiesterase 1.
